Drawing on ChEMBL document CHEMBL4007460, “17β-Hydroxywithanolides as Sensitizers of Renal Carcinoma Cells to Tumor Necrosis Factor-α Related Apoptosis Inducing Ligand (TRAIL) Mediated Apoptosis: Structure-Activity Relationships” (J Med Chem, 2017), this text covers IC50 and Activity for 31 compounds.

The test system of series [1] is ACHN. The experiment in a line: Sensitization of TRAIL-induced apoptosis in human ACHN cells assessed as reduction in cell viability preincubated for 2 hrs followed by addition of TRAIL measured after 18 hrs by MTS assay. The class given is functional, cell-based. In outline: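 ACHN cells were seeded at 5000/well and rested overnight at 37 °C, in RPMI with 5% FCS, glutamine, NEAA, pyruvate, HEPES and 2-mercaptoethanol. Compound pretreatment ran 2 h, then TRAIL was added to 50 ng/mL for 18 h at 37 °C. Viability was read by MTS (2 h, A490). IC50 values (cell number reduced 50%) came from dose-response curves; triplicates, at least 3 independent experiments, ± SD.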

Series [2] can be described thus: Glutathione reactivity in DMSO assessed as formation of MIchael adduct with GSH at pH 7.4 after 24 hrs in presence of NAC by HPLC method. An outline of the steps: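 Withanolide (2.12 μM in DMSO, 0.5 mL) mixed with equal volume of 4.24 μM GSH or NAC solution at pH 7.4, 37 °C. Aliquots taken at 0, 0.5, 2, 4, 8, 24 h, stored −80 °C; unreacted withanolide quantified by C18 HPLC (H2O with 40 mM NH4OAc–MeOH gradient, UV 230 nm) using peak area.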

For series [3], the system named is ACHN. The series is described as follows: Cytotoxicity in human ACHN cells assessed as reduce cell number after 48 hrs by MTS assay. The class given is cell-based. In outline: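 ACHN cells exposed to compound for 48 h at 37 °C; viable cell number by MTS read-out. Triplicate determinations; IC50 (concentration reducing cell number by 50%) from 3 independent experiments, ± SD.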

Series [4] deals with ACHN. The experiment in a line: Reduction cFLIP level in human ACHN cells at 500 nM after 18 hrs by Western blot analysis. The class given is functional, cell-based. An outline of the steps:
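ACHN cells (RPMI, 5% FBS) plated 1.5×10^6/well, grown overnight at 37 °C, then exposed to compound at 500 nM for 18 h. Lysed in RIPA with protease/phosphatase inhibitors and zVAD-FMK; 20 μg protein per lane immunoblotted with anti-FLIP (7F10); GAPDH as loading control.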

The source made the active and inactive calls. No cut-off for these calls is given here.

`CC1=C(C)C(=O)O[C@@H]([C@](C)(O)[C@]2(O)CC[C@@]3(O)[C@@H]4C[C@H]5O[C@]56CCCC(=O)[C@]6(C)[C@H]4CC[C@]23CO)C1`: in series [1], the IC50 is greater than 4000 nM.
For `CC(=O)O[C@@H]1C=CC(=O)[C@]2(C)[C@H]3CC[C@]4(C)[C@](O)([C@@](C)(O)[C@H]5CC(C)=C(C)C(=O)O5)CC[C@@]4(O)[C@@H]3C[C@H]3O[C@]132`, the outcome in series [2] was Active. The Activity result in series [3] was “Toxic”. The IC50 in series [1] is 90 nM.
As to `CC(=O)OC[C@]12CC[C@H]3[C@@H](CC=C4CC=CC(=O)[C@@]43C)[C@]1(O)[C@@H](OC(C)=O)C[C@@]2(O)[C@@](C)(O)[C@H]1CC(CO[C@@H]2O[C@H](CO)[C@@H](O)[C@H](O)[C@H]2O)=C(C)C(=O)O1`, the IC50 in series [1] is greater than 4000 nM.
For `CC(=O)OC[C@]12CC[C@H]3[C@@H](CC=C4CC=CC(=O)[C@@]43C)[C@]1(O)CC[C@@]2(O)[C@@](C)(O)[C@H]1CC(C)=C(C)C(=O)O1`, in series [1], the IC50 came to 564 nM.
As for `CC(=O)O[C@H]1C=CC(=O)[C@]2(C)[C@H]3CC[C@]4(C)[C@](O)([C@@](C)(O)[C@H]5CC(C)=C(C)C(=O)O5)CC[C@@]4(O)[C@@H]3C[C@H]3O[C@]132`, the outcome in series [2] and in series [4] was Active. Moreover, in series [3], the Activity entry is reported as “Toxic”. Further, the IC50 in series [1] was found to be 76 nM.
For the compound `CC(=O)OC[C@]12CC[C@H]3[C@@H](CC=C4CC=CC(=O)[C@@]43C)[C@]1(O)[C@@H](OC(C)=O)C[C@@]2(O)[C@@](C)(O)[C@H]1CC(C)=C(CO)C(=O)O1`, the IC50 in series [1] is greater than 4000 nM.
On the same count and under the same terms, in the case of `CO[C@H]1CC(=O)[C@]2(C)[C@H]3CC[C@]4(COC(C)=O)[C@](O)([C@@](C)(O)[C@H]5CC(C)=C(C)C(=O)O5)CC[C@@]4(O)[C@@H]3C[C@H]3O[C@]32C1` it was greater than 4000 nM; in that of `CC(=O)OC[C@]12CC[C@H]3[C@@H](CC=C4CC=CC(=O)[C@@]43C)[C@]1(O)[C@@H](OC(C)=O)C[C@@]2(O)[C@@](C)(O)[C@H]1CC(C)=C(C)C(=O)O1`, greater than 4000 nM.
Regarding `CC(=O)OCC1=C(C)C(=O)O[C@@H]([C@](C)(O)[C@]2(O)C[C@H](OC(C)=O)[C@@]3(O)[C@@H]4CC=C5CC=CC(=O)[C@]5(C)[C@H]4CC[C@@]32COC(C)=O)C1`, the IC50 in series [1] was greater than 4000 nM.
For `CC1=C(C)C(=O)O[C@@H]([C@](C)(O)[C@]2(O)CC[C@@]3(O)[C@@H]4C[C@H]5O[C@]56[C@@H](O)C=CC(=O)[C@]6(C)[C@H]4CC[C@]23C)C1`, the result in series [2] was Active. For the same compound, the Activity result in series [3] is “Toxic”. The IC50 in series [1] came to 563 nM.
For the compound `CC(=O)OC[C@]12CC[C@H]3[C@@H](CC=C4C[C@@H](OS(=O)(=O)O)CC(=O)[C@@]43C)[C@]1(O)[C@@H](OC(C)=O)C[C@@]2(O)[C@@](C)(O)[C@H]1CC(C)=C(C)C(=O)O1`, in series [1], the IC50 was greater than 4000 nM.
On the same count and under the same terms, in the case of `CC1=C(C)C(=O)O[C@@H]([C@](C)(O)[C@]2(O)CC[C@@]3(O)[C@@H]4C[C@H]5O[C@]56[C@@H](OC(=O)n5ccnc5)C=CC(=O)[C@]6(C)[C@H]4CC[C@]23C)C1` it was 233 nM; in that of `CC(=O)OC[C@]12CC[C@H]3[C@@H](C[C@@H]4O[C@@]45CC=CC(=O)[C@]35C)[C@]1(O)[C@@H](O)C[C@@]2(O)[C@@](C)(O)[C@H]1CC(C)=C(C)C(=O)O1`, 1650 nM; in that of `CC(=O)OC[C@]12CC[C@H]3[C@@H](C[C@H]4O[C@]45CCCC(=O)[C@]35C)[C@]1(O)CC[C@@]2(O)[C@@](C)(O)[C@H]1CC(C)=C(C)C(=O)O1`, greater than 4000 nM.
As for `COC(=O)O[C@H]1C=CC(=O)[C@]2(C)[C@H]3CC[C@]4(C)[C@](O)([C@@](C)(O)[C@H]5CC(C)=C(C)C(=O)O5)CC[C@@]4(O)[C@@H]3C[C@H]3O[C@]132`, the result in series [2] and in series [4] was Active. In addition, the Activity result in series [3] is “Toxic”. Besides, the IC50 in series [1] was found to be 111 nM.
With `CC(=O)OC[C@]12CC[C@H]3[C@@H](C[C@H]4O[C@]45C[C@@H](N=[N+]=[N-])CC(=O)[C@]35C)[C@]1(O)CC[C@@]2(O)[C@@](C)(O)[C@H]1CC(C)=C(C)C(=O)O1`, in series [1], the IC50 was found to be 251 nM.
Same read-out and setting: in the case of `CC1=C(C)C(=O)O[C@@H]([C@](C)(O)[C@]2(O)CC[C@@]3(O)[C@@H]4C[C@H]5O[C@]56CC=CC(=O)[C@]6(C)[C@H]4CC[C@]23CO)C1` it was 1950 nM; in that of `CC(=O)OC[C@]12CC[C@H]3[C@@H](C[C@H]4O[C@]45C[C@@H](n4ccnc4)CC(=O)[C@]35C)[C@]1(O)CC[C@@]2(O)[C@@](C)(O)[C@H]1CC(C)=C(C)C(=O)O1`, 164 nM.
As to `CC1=C(C)C(=O)O[C@@H]([C@](C)(O)[C@]2(O)CC[C@@]3(O)[C@@H]4C[C@H]5O[C@]56[C@@H](O)[C@@H](N=[N+]=[N-])CC(=O)[C@]6(C)[C@H]4CC[C@]23C)C1`, the IC50 in series [1] was determined as 1800 nM.
Same read-out and setting: in the case of `CC(=O)OC[C@]12CC[C@H]3[C@@H](C[C@@H]4O[C@@]45CC=CC(=O)[C@]35C)[C@]1(O)[C@@H](OC(C)=O)C[C@@]2(O)[C@@](C)(O)[C@H]1CC(C)=C(C)C(=O)O1` it was greater than 4000 nM.
The same measure, in the same setting: in the case of `CC1=C(C)C(=O)O[C@@H]([C@](C)(O)[C@]2(O)CC[C@@]3(O)[C@@H]4C[C@H]5O[C@]56C(=O)C=CC(=O)[C@]6(C)[C@H]4CC[C@]23C)C1` it was greater than 4000 nM; in that of `CC(=O)OC[C@]12CC[C@H]3[C@@H](C[C@H]4O[C@]45CC=CC(=O)[C@]35C)[C@]1(O)[C@@H](OC(C)=O)C[C@@]2(O)[C@@](C)(O)[C@H]1CC(C)=C(C)C(=O)O1`, greater than 4000 nM.
In the case of `CC(=O)OC[C@]12CC[C@H]3[C@@H](C[C@@H]4O[C@@]45CC=CC(=O)[C@]35C)[C@]1(O)CC[C@@]2(O)[C@@](C)(O)[C@H]1CC(C)=C(C)C(=O)O1`, the result in series [2] was inactive. The IC50 in series [1] was greater than 4000 nM.
On to `CC1=C(C)C(=O)O[C@@H]([C@](C)(O)[C@]2(O)CC[C@@]3(O)[C@@H]4CC=C5[C@H](O)C=CC(=O)[C@]5(C)[C@H]4CC[C@]23C)C1`, for which the IC50 in series [1] worked out at 284 nM.
Still for that read-out and setting: next, `CC(=O)OC[C@]12CC[C@H]3[C@@H](CC=C4CC=CC(=O)[C@@]43C)[C@]1(O)[C@@H](OC(C)=O)C[C@@]2(O)[C@@](C)(O)[C@H]1CC(CO)=C(C)C(=O)O1`: greater than 4000 nM.
Same read-out and setting: next, `CC(=O)OC[C@]12CC[C@H]3[C@@H](CC=C4C[C@@H](OS(=O)(=O)O)CC(=O)[C@@]43C)[C@]1(O)CC[C@@]2(O)[C@@](C)(O)[C@H]1CC(C)=C(C)C(=O)O1`: greater than 4000 nM; `CC(=O)OC[C@]12CC[C@H]3[C@@H](CC=C4CC=CC(=O)[C@@]43C)[C@]1(O)[C@@H](OC(C)=O)C[C@@]2(O)[C@@](C)(O)[C@H]1CC(C)=C(CO[C@@H]2O[C@H](CO)[C@@H](O)[C@H](O)[C@H]2O)C(=O)O1`: greater than 4000 nM; `CC(=O)OC[C@]12CC[C@H]3[C@@H](C[C@H]4O[C@]45CC=CC(=O)[C@]35C)[C@]1(O)CC[C@@]2(O)[C@@](C)(O)[C@H]1C[C@]2(C)O[C@]2(C)C(=O)O1`: 1250 nM.
The same measure, in the same setting: next, `CC1=C(C)C(=O)O[C@@H]([C@](C)(O)[C@]2(O)CC[C@@]3(O)[C@@H]4CC=C5C(=O)C=CC(=O)[C@]5(C)[C@H]4CC[C@]23C)C1`: 168 nM.
On to `CC(=O)OC[C@]12CC[C@H]3[C@@H](C[C@H]4O[C@]45CC=CC(=O)[C@]35C)[C@]1(O)[C@@H](O)C[C@@]2(O)[C@@](C)(O)[C@H]1CC(C)=C(C)C(=O)O1`, for which the IC50 in series [1] is greater than 4000 nM.
On to `CC(=O)OC[C@]12CC[C@H]3[C@@H](CC=C4CC=CC(=O)[C@@]43C)[C@]1(O)[C@@H](O)C[C@@]2(O)[C@@](C)(O)[C@H]1CC(C)=C(C)C(=O)O1`, for which the IC50 in series [1] was greater than 4000 nM.
